For series [1], the system named is MIA PaCa-2. The experiment in a line: Antiproliferation activity against human MIAPaCa2 cells assessed as reduction in cell viability at 2.5 uM incubated for 48 hrs by MTT assay relative to control. The format is functional. The essentials:
(§1)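 Single-concentration screen at 2.5 μM against BxPc3 and Mia-capa2 pancreatic cancer cells. Read-out is percent growth inhibition.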

For series [2], the system named is BXPC-3. The experiment in a line: Antiproliferation activity against human BxPC3 cells assessed as reduction in cell viability at 2.5 uM incubated for 48 hrs by MTT assay relative to control. Type of series: functional. The essentials:
as §1

Series [3] addresses Bromodomain-containing protein 4 (Homo sapiens, UniProt O60885). Briefly: Inhibition of BRD4 bromodomain1 (unknown origin) using peptide histone H4 (SGRGACKGGACKGLGAC-KGGAACKRHGSGSK-biotin) as substrate incubated for 15 mins followed by substrate addition measured after 1 hr by alphascreen assay.
Series [4] concerns HCT-116. Briefly: Antiproliferation activity against human HCT116 cells assessed as reduction in cell viability incubated for 48 hrs by MTT assay. Type of series: functional, cell-based. To be noted: HCT-116, 48 h. The essentials:
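HCT116 cells treated across a concentration gradient. IC50 was taken from dose–response curves, reported as mean ± SD of at least three independent experiments.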

Series [5] relates to HCT-116. Briefly: Antiproliferation activity against human HCT116 cells assessed as reduction in cell viability at 2 uM incubated for 48 hrs by MTT assay relative to control. Type of series: functional. Put shortly:
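HCT116 colon cancer cells screened at a single 2.0 μM concentration. Read-out is percent growth inhibition.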

Series [6] concerns HCT-116. Briefly: Induction of apoptosis in human HCT116 cells assessed as downregulation of c-myc protein expression at 1 uM incubated for 48 hrs by western blot analysis. Type of series: functional, cell-based. The essentials: (§2)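 HCT116 cells treated at 1 μM for 48 h. Bcl-2, HEXIM1, BRD4 and c-Myc protein levels were measured by western blot.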
In series [7] the test system is HCT-116. The experiment in a line: Induction of apoptosis in human HCT116 cells assessed as decrease in Bcl2 protein expression level at 1 uM incubated for 48 hrs by western blot analysis. Type of series: functional, cell-based. The essentials: as §2
Series [8] deals with HCT-116. The experiment in a line: Induction of cell cycle arrest in human HCT116 cells assessed as accumulation at G0/G1 phase at 0.16 uM incubated for 48 hrs by flow cytometry. The format is functional, cell-based. Put shortly: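 HCT116 cells exposed to 0.16 μM for 48 h. Cell cycle phase distribution was measured, including the G0/G1 fraction.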
The subject of series [9] is CT26. The experiment in a line: Antitumor activity against mouse CT26 cells xenografted in C57BL/6 mouse assessed as tumor suppression at 20 mg/kg, ip administered for 14 days and measured every two days relative to control. The conditions noted are these: C57BL/6, CT26, ip, 336 h, read-out: GI.
Series [10] relates to HCT-116. Briefly: Antiproliferation activity against human HCT116 cells assessed as reduction in cell viability for 12 days by crystal violet staining based plate clone-forming analysis. The format is functional. To be noted: dose microM 0.008-0.165, time 12.0 day. Put shortly: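 Plate colony-formation assay in HCT116 cells with 12 days of compound exposure at several concentrations.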

Series [11] relates to CT26. The experiment in a line: Antitumor activity against […] xenografted in C57BL/6 mouse assessed as tumor suppression at 13.6 mg/kg, iv administered for 14 days and measured every two days relative to control. To be noted: C57BL/6, CT26, iv, 336 h, time 14 day, read-out: GI. Type of series: functional.
For series [12], the system named is CT26. Briefly: Anticancer activity against […] xenografted in C57BL/6 mouse assessed as cell morphological changes measured at 20 mg/kg, iv administered for 14 days by hematoxylin staining based immunohistochemical analysis. Type of series: functional, organism-based. The conditions noted are these: time 14.0 day.
Series [13] concerns HCT-116. Briefly: Induction of apoptosis in human HCT116 cells assessed as activation of downstream effector Caspase 3 at 1 uM incubated for 48 hrs by western blot analysis. The format is functional, cell-based.
The subject of series [14] is CT26. Briefly: Anticancer activity against mouse CT26 cells xenografted in C57BL/6 mouse assessed as decrease in […] expression at 20 mg/kg, ip administered for 14 days by hematoxylin staining based immunohistochemical analysis. The conditions noted are these: time 14.0 day.
Series [15] has as its system HCT-116. The experiment in a line: Induction of apoptosis in human HCT116 cells assessed as upregulation of BRD4 expression at 1 uM incubated for 48 hrs by western blot analysis. The format is functional, cell-based. The essentials: as §2
Series [16] in a line: Toxicity in C57BL/6 mouse xenografted with mouse CT26 cells assessed as body weight at 20 mg/kg, ip administered for 14 days and measured every two days. The conditions noted are these: in vivo, 336 h.
The test system of series [17] is CT26. Briefly: Antitumor activity against […] xenografted in C57BL/6 mouse assessed as tumor suppression at 5 mg/kg, iv administered for 14 days and measured every two days relative to control. Type of series: functional. To be noted: C57BL/6, CT26, iv, 336 h, time 14 day, read-out: GI.
Series [18] has as its system CT26. Briefly: Anticancer activity against mouse CT26 cells xenografted in C57BL/6 mouse assessed as upregulation in HEXIM1 expression at 20 mg/kg, ip administered for 14 days by hematoxylin staining based immunohistochemical analysis. To be noted: time 14.0 day.
Series [19] deals with HCT-116. The experiment in a line: Induction of apoptosis in human HCT116 cells assessed as upregulation of HEXIM1 protein expression at 1 uM incubated for 48 hrs by western blot analysis. Type of series: functional, cell-based. The essentials:
as §2

The subject of series [20] is CT26. The experiment in a line: Anticancer activity against mouse CT26 cells xenografted in C57BL/6 mouse assessed as decrease in c-myc expression at 20 mg/kg, ip administered for 14 days by hematoxylin staining based immunohistochemical analysis. To be noted: time 14.0 day.
The test system of series [21] is CT26. Briefly: Antitumor activity against […] xenografted in C57BL/6 mouse assessed as tumor suppression at 10 mg/kg, iv administered for 14 days and measured every two days relative to control. To be noted: C57BL/6, CT26, iv, 336 h, time 14 day, read-out: GI. Type of series: functional.

SMILES strings stand for the structures. Active and inactive are the calls of the source. The rule behind the calls is not given here.

Take `Cc1noc(C)c1-c1ccc2c(c1)C(c1ccccc1)N(CCCCCCN1C(=O)N(C)c3ccc(-c4c(C)noc4C)cc3C1c1ccccc1)C(=O)N2C` (stereo not drawn): the Activity turned out to be 70.9% in series [1], 44% in [2] and 59.7% in series [5]. Besides, the IC50 in series [3] amounted to 42 nM; in [4] it was 1100 nM.
Turning to `Cc1noc(C)c1-c1ccc2c(c1)C(c1ccccc1)N(Cc1cn(CCn3cc(CN4C(=O)Nc5ccc(-c6c(C)noc6C)cc5C4c4ccccc4)nn3)nn1)C(=O)N2` (stereo not drawn), the Activity in series [1] came to 62.2%; in series [2], 53%; in [5], 60.3%. Also, the IC50 in [3] is less than 2.1 nM.
In the case of `Cc1noc(C)c1-c1ccc2c(c1)C(c1ccccc1)NC(=O)N2C` (stereo not drawn), the values for the Activity in series [1], in series [2] and in series [5] were 59.1%, 11.2% and 14%, respectively. Besides, the outcome in series [6], in series [7] and in [8] was Active. The IC50 in [3] turned out to be 32 nM; in series [4] it was 3340 nM. Besides, in series [9], the inhibition in vivo at 20 mg/kg turned out to be 11.5%. Further, in series [10], the inhibition result was “Active”.
Consider `CCS(=O)(=O)Nc1ccc(Oc2ccc(F)cc2F)c(-c2cn(C)c(=O)c3[nH]ccc23)c1` [MIVEBRESIB], for which the Activity came out at 64.3% in series [1], 36.8% in series [2] and 69.5% in [5]. In addition, the concentration for half-maximal inhibition (IC50) in series [3] is 2.5 nM; in series [4], 550 nM.
As for `Cc1noc(C)c1-c1ccc2c(c1)C(c1ccccc1)N(CCCCCN1C(=O)N(C)c3ccc(-c4c(C)noc4C)cc3C1c1ccccc1)C(=O)N2C` (stereo not drawn), the results for the Activity in [1], in series [2] and in series [5] were 71.3%, 27.9% and 52%, respectively. Also, it took 56 nM to reach half-maximal inhibition in [3] (IC50).
As to `Cc1noc(C)c1-c1ccc2c(c1)C(c1ccccc1)N(Cc1cn(CCOCCn3cc(CN4C(=O)Nc5ccc(-c6c(C)noc6C)cc5C4c4ccccc4)nn3)nn1)C(=O)N2` (stereo not drawn), the Activity in series [1] was determined as 54.4%; in series [2], 52.1%; in series [5], 55.6%. Moreover, in series [3], the IC50 is less than 2.1 nM.
For `Cc1noc(C)c1-c1ccc2c(c1)C(c1ccccc1)N(Cc1cn(CCCCCCn3cc(CN4C(=O)Nc5ccc(-c6c(C)noc6C)cc5C4c4ccccc4)nn3)nn1)C(=O)N2` (stereo not drawn) the same measures were 57.2%, 37.1%, 60.1% and less than 2.1 nM.
Take `Cc1sc2c(c1C)C(c1ccc(Cl)cc1)=N[C@@H](CC(=O)OC(C)(C)C)c1nnc(C)n1-2`: the Activity stood at 56.2% in series [1], 9.1% in series [2] and 23.2% in [5]. Moreover, in series [4], the IC50 was determined as 4210 nM.
Regarding `Cc1noc(C)c1-c1ccc2c(c1)C(c1ccccc1)N(CCOCCOCCOCCN1C(=O)N(C)c3ccc(-c4c(C)noc4C)cc3C1c1ccccc1)C(=O)N2C` (stereo not drawn), the results for the Activity in series [1], in series [2] and in [5] were 73.4%, 42.1% and 35.3%, respectively. Further, the IC50 in series [3] was determined as 19 nM.
For `Cc1noc(C)c1-c1ccc2c(c1)C(c1ccccc1)N(CCOCCOCCN1C(=O)N(C)c3ccc(-c4c(C)noc4C)cc3C1c1ccccc1)C(=O)N2C` (stereo not drawn) the same measures were 67.3%, 7.1%, 43.4% and 31 nM.
For `Cc1noc(C)c1-c1ccc2c(c1)C(c1ccccc1)N(CCCCCCCCCCN1C(=O)N(C)c3ccc(-c4c(C)noc4C)cc3C1c1ccccc1)C(=O)N2C` (stereo not drawn), the results for the Activity in series [1], in series [2] and in series [5] were 65.2%, 45.2% and 48.8%, respectively.
Regarding `Cc1noc(C)c1-c1ccc2c(c1)C(c1ccccc1)N(CCCCN1C(=O)N(C)c3ccc(-c4c(C)noc4C)cc3C1c1ccccc1)C(=O)N2C` (stereo not drawn), the Activity in series [1] amounted to 68.2%; in series [2], 46.4%; in series [5], 59.3%. Also, in series [3], the IC50 amounted to 13 nM.
For `Cc1noc(C)c1-c1ccc2c(c1)C(c1ccccc1)N(Cc1cn(CCOCCn3cc(CN4C(=O)N(C)c5ccc(-c6c(C)noc6C)cc5C4c4ccccc4)nn3)nn1)C(=O)N2C` (stereo not drawn), in that order: 64%, 23.2%, 49.6% and 4.2 nM.
As for `Cc1noc(C)c1-c1ccc2c(c1)C(c1ccccc1)N(Cc1cn(CCOCCOCCOCCn3cc(CN4C(=O)Nc5ccc(-c6c(C)noc6C)cc5C4c4ccccc4)nn3)nn1)C(=O)N2` (stereo not drawn), the Activity in [1] came to 66.4%; in series [2] it was 42.2%; in [5], 60.4%. Further, the IC50 in [3] was less than 2.1 nM.
For `Cc1noc(C)c1-c1ccc2c(c1)C(c1ccccc1)N(Cc1cn(CCOCCOCCn3cc(CN4C(=O)Nc5ccc(-c6c(C)noc6C)cc5C4c4ccccc4)nn3)nn1)C(=O)N2` (stereo not drawn), in that order: 63.2%, 21.8%, 60.5% and less than 2.1 nM.
Regarding `Cc1noc(C)c1-c1ccc2c(c1)C(c1ccccc1)N(Cc1cn(CCOCCOCCOCCn3cc(CN4C(=O)N(C)c5ccc(-c6c(C)noc6C)cc5C4c4ccccc4)nn3)nn1)C(=O)N2C` (stereo not drawn), the Activity is 68.4% in series [1], 61.3% in series [2], “Non-Toxic” in [16] and 83.6% in series [5]. In addition, the inhibition in vivo at 13.6 mg/kg in [11] was found to be 11.5%. For the same compound, the outcome in series [6], in [12], in series [13], in series [14], in [15] and in [7] was Active. For the same compound, the result in series [18], in series [19], in [8] and in series [20] was Active. In addition, the IC50 in series [3] was found to be 7.7 nM; in series [4], 162 nM. Further, the inhibition in vivo at 5 mg/kg in series [17] stood at 68%. Moreover, the inhibition in vivo at 20 mg/kg in [9] came to 56.1%. Further, the inhibition result in [10] was “Dose-dependent effect”. In addition, the inhibition in vivo at 10 mg/kg in series [21] was 33.8%.

Source of the values: ChEMBL document CHEMBL4725468, “Identification of 3,5-Dimethylisoxazole Derivatives as BRD4 Inhibitors for the Treatment of Colorectal Cancer” (ACS Med Chem Lett, 2020).
